In ChEMBL document CHEMBL3407360, “Proteasome inhibitors with pyrazole scaffolds from structure-based virtual screening” (J Med Chem, 2015):
Active and inactive are the calls of the source. No cut-off for these calls is given here.

species on record: Homo sapiens; experiment: Inhibition of human 20S proteasome chymotrypsin-like activity preincubated at 10 uM for 30 mins before substrate addition measured over 90 mins by fluorescence assay; conditions: not given

Row | inhibition | SMILES
1 | Active | Cc1ccc(OS(=O)(=O)c2ccc(C(F)(F)F)nc2)c(-c2cc(-c3ccccc3)n(CCN[C@@H]3CCNC3)n2)c1
2 | Active | Cc1ccc(OS(=O)(=O)c2cccc(C(F)(F)F)c2)c(-c2cc(-c3ccccc3)n(CC(=O)NCC(C)(C)C)n2)c1
3 | Active | Cc1ccc(OS(=O)(=O)c2cccc(C(F)(F)F)c2)c(-c2cc(-c3ccccc3)n(CC(=O)NCc3ccccc3)n2)c1
4 | Active | Cc1ccc(OS(=O)(=O)c2cccc(C(F)(F)F)c2)c(-c2cc(-c3ccccc3)n(CC(=O)N[C@@H]3CCN(C)C3)n2)c1
5 | Active | Cc1ccc(OS(=O)(=O)c2cccc(C(F)(F)F)c2)c(-c2cc(-c3ccccc3)n(CC(=O)O)n2)c1
6 | Active | CC(C)=CCOC(=O)Cn1nc(-c2cc(C)ccc2OS(=O)(=O)c2cccc(C(F)(F)F)c2)cc1-c1ccccc1
7 | Active | Cc1ccc(OS(=O)(=O)c2cccc(C(F)(F)F)c2)c(-c2cc(-c3ccccc3)n(CC(=O)O[C@@H]3CCNC3)n2)c1
8 | Active | Cc1ccc(OS(=O)(=O)c2cccc(C(F)(F)F)c2)c(-c2cc(-c3ccccc3)n(CC(=O)N(C)C)n2)c1
9 | Active | Cc1ccc(OS(=O)(=O)c2cccc(C(F)(F)F)c2)c(-c2cc(-c3ccccc3)n(CC(=O)OCc3cc(C)on3)n2)c1
10 | Active | Cc1ccc(OS(=O)(=O)c2cccc(Cl)c2)c(-c2cc(-c3ccccc3)n(CCN[C@@H]3CCNC3)n2)c1
11 | Active | Cc1ccc(OC(=O)c2cccc(C(F)(F)F)c2)c(-c2cc(-c3ccccc3)n(CCN[C@@H]3CCNC3)n2)c1
12 | Active | Cc1ccc(OS(=O)(=O)c2ccc3c(c2)OCCO3)c(-c2cc(-c3ccccc3)n(CCN[C@@H]3CCNC3)n2)c1
13 | Active | Cc1ccc(OS(=O)(=O)c2cccc(C(F)(F)F)c2)c(-c2cc(-c3ccccc3)n(CC(=O)N[C@H]3CCNC3)n2)c1
14 | Active | Cc1ccc(OS(=O)(=O)c2cccc(C(F)(F)F)c2)c(-c2cc(-c3ccccc3)n(CC(=O)NC[C@@H]3CCCO3)n2)c1
15 | Active | Cc1ccc(OS(=O)(=O)c2cccc(C(F)(F)F)c2)c(-c2cc(-c3ccccc3)n(CC(=O)N[C@@H]3CCN(C(=O)CN4CCOCC4)C3)n2)c1
16 | Active | Cc1ccc(OS(=O)(=O)c2cccc(C(F)(F)F)c2)c(-c2cc(-c3ccccc3)n(CC(=O)OCc3scnc3C)n2)c1
17 | Active | Cc1ccc(OS(=O)(=O)c2cccc(C(F)(F)F)c2)c(-c2cc(-c3ccccc3)n(CC(=O)NCc3cnccn3)n2)c1

Row | inhibition | SMILES
18 | Active | Cc1ccc(OS(=O)(=O)c2cccc(C(F)(F)F)c2)c(-c2cc(-c3ccccc3)n(CC(=O)NCCCN3CCCC3=O)n2)c1
19 | Active | Cc1ccc(OS(=O)(=O)c2ccc(F)c([N+](=O)[O-])c2)c(-c2cc(-c3ccccc3)n(CCN[C@@H]3CCNC3)n2)c1
20 | Active | Cc1ccc(OS(=O)(=O)c2cccc(C(F)(F)F)c2)c(-c2cc(-c3ccccc3)n(CC(=O)NC(C)(C)CO)n2)c1
21 | Active | Cc1ccc(OS(=O)(=O)c2cc(F)c(Br)c(F)c2)c(-c2cc(-c3ccccc3)n(CCN[C@@H]3CCNC3)n2)c1
22 | Active | Cc1ccc(OCc2cccc(C(F)(F)F)c2)c(-c2cc(-c3ccccc3)n(CCN[C@@H]3CCNC3)n2)c1
23 | Active | Cc1ccc(OS(=O)(=O)c2cccc(C(F)(F)F)c2)c(-c2cc(-c3ccccc3)n(CC(=O)N[C@@H]3CCN(C(=O)CCc4ccccc4)C3)n2)c1
24 | Active | Cc1ccc(OS(=O)(=O)c2cccc(C(F)(F)F)c2)c(-c2cc(-c3ccccc3)n(CC(=O)N(C)CC[C@@H](Oc3ccccc3)c3ccccc3)n2)c1
25 | Active | Cc1ccc(OS(=O)(=O)c2ccc(Br)cc2OC(F)(F)F)c(-c2cc(-c3ccccc3)n(CCN[C@@H]3CCNC3)n2)c1
26 | Active | CC(=O)N1CC[C@@H](NC(=O)Cn2nc(-c3cc(C)ccc3OS(=O)(=O)c3cccc(C(F)(F)F)c3)cc2-c2ccccc2)C1
27 | Active | Cc1ccc(OS(=O)(=O)c2cccc(C(F)(F)F)c2)c(-c2cc(-c3ccccc3)n(CC(=O)OCc3ccccc3)n2)c1
28 | Active | Cc1ccc(OS(=O)(=O)c2cccc(C(F)(F)F)c2)c(-c2cc(-c3ccccc3)n(CC(=O)NCCN3CCOCC3)n2)c1
29 | Active | Cc1ccc(OS(=O)(=O)c2cccc(C(F)(F)F)c2)c(-c2cc(-c3ccccc3)n(CC(=O)N[C@@H]3CCNC3)n2)c1
30 | Active | CCOCCS(=O)(=O)Oc1ccc(C)cc1-c1cc(-c2ccccc2)n(CCN[C@@H]2CCNC2)n1
31 | Active | Cc1ccc(OS(=O)(=O)c2cccc(C(F)(F)F)c2)c(-c2cc(-c3ccccc3)n(CC(=O)OCc3ccc(C)o3)n2)c1
32 | Active | Cc1ccc(OS(=O)(=O)c2cccc(C(F)(F)F)c2)c(-c2cc(-c3ccccc3)n(CC(=O)OCc3cccc(O)c3C)n2)c1
33 | Active | CC1=C(COC(=O)Cn2nc(-c3cc(C)ccc3OS(=O)(=O)c3cccc(C(F)(F)F)c3)cc2-c2ccccc2)Cc2ccccc21

species on record: Homo sapiens; experiment: Induction of human 20S proteasome chymotrypsin-like activity preincubated at 10 uM for 30 mins before substrate addition measured over 90 mins by fluorescence assay; conditions: not given

Row | Activity [%] | SMILES
34 | 200 | Cc1ccc(OS(=O)(=O)c2ccc(F)c([N+](=O)[O-])c2)c(-c2cc(-c3ccccc3)n(CCN[C@@H]3CCNC3)n2)c1
35 | 200 | CC1=C(COC(=O)Cn2nc(-c3cc(C)ccc3OS(=O)(=O)c3cccc(C(F)(F)F)c3)cc2-c2ccccc2)Cc2ccccc21

tested on: BXPC-3; experiment: Cytotoxicity against human BxPC3 cells after 72 hrs; type: functional, cell-based; conditions: not given
Method in brief: (§1)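 Adherent lines, growing in log phase in DMEM or RPMI 1640 with 10% FBS, were plated at 7,000–10,000 cells/well. Compound was added 24 h later at the final concentration. Viability was measured after 72 h by CellTiter Glo luminescence or CellTiter 96 Aqueous One absorbance.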

Row | SMILES | Activity
36 | Cc1ccc(OS(=O)(=O)c2cccc(C(F)(F)F)c2)c(-c2cc(C3CCCNC3)n(CCN[C@@H]3CCNC3)n2)c1 (some centres not stated) | inactive
37 | Cc1ccc(OS(=O)(=O)c2cccc(C(F)(F)F)c2)c(-c2cc(C3CCCN(C(=O)N[C@@H]4CCNC4)C3)n(CCN[C@@H]3CCNC3)n2)c1 (some centres not stated) | inactive
38 | Cc1ccc(OS(=O)(=O)c2cccc(C(F)(F)F)c2)c(-c2cc(C3CCCCC3)n(CCN[C@@H]3CCNC3)n2)c1 | inactive
39 | Cc1ccc(OS(=O)(=O)c2cccc(C(F)(F)F)c2)c(-c2cc(-c3ccccc3)n(CC(=O)N[C@@H]3CCNC3)n2)c1 | Active

tested on: BXPC-3; experiment: Cytotoxicity against carfilzomib-resistant human BxPC3 cells after 72 hrs; type: functional, cell-based; conditions: not given
Method in brief: (§2)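 Resistant BxPC-3 sublines were derived by about 6 months of stepwise increasing drug exposure. […] Compound was added 24 h after plating. Viability was read after 72 h by CellTiter Glo luminescence or CellTiter 96 Aqueous One.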

Row | SMILES | Activity
40 | Cc1ccc(OS(=O)(=O)c2cccc(C(F)(F)F)c2)c(-c2cc(-c3ccccc3)n(CC(=O)N[C@@H]3CCNC3)n2)c1 | Active

tested on: BXPC-3; experiment: Cytotoxicity against bortezomib-resistant human BxPC3 cells after 72 hrs; type: functional, cell-based; conditions: not given; method in brief: as §2

Row | SMILES | Activity
41 | Cc1ccc(OS(=O)(=O)c2cccc(C(F)(F)F)c2)c(-c2cc(-c3ccccc3)n(CC(=O)N[C@@H]3CCNC3)n2)c1 | Active

tested on: RPMI-8226; experiment: Inhibition of 20S proteasome chymotrypsin-like in human RPMI8226 cell extracts using Suc-LLVY-AMC as substrate preincubated at 1 to 10 uM for 30 mins before substrate addition by fluorescence assay; type: cell-free; conditions: not given
Method in brief: (§3)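 Cytosolic extracts of RPMI 8226 cells served as the proteasome source in place of purified enzyme. Extracts were preincubated with compound, and hydrolysis of Suc-LLVY-AMC (CT-L), Z-LLE-AMC (C-L) or Boc-LRR-AMC (T-L) was read by AMC fluorescence at ex 360/em 460 nm.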

Row | SMILES | inhibition
42 | Cc1ccc(OS(=O)(=O)c2cccc(C(F)(F)F)c2)c(-c2cc(-c3ccccc3)n(CC(=O)N[C@@H]3CCNC3)n2)c1 | Active

tested on: RPMI-8226; experiment: Inhibition of 20S proteasome caspase-like in human RPMI8226 cell extracts using Z-LLE-AMC as substrate preincubated at 1 to 10 uM for 30 mins before substrate addition by fluorescence assay; type: cell-free; conditions: not given; method in brief: as §3

Row | SMILES | inhibition
43 | Cc1ccc(OS(=O)(=O)c2cccc(C(F)(F)F)c2)c(-c2cc(-c3ccccc3)n(CC(=O)N[C@@H]3CCNC3)n2)c1 | Active

tested on: RPMI-8226; experiment: Inhibition of 20S proteasome trypsin-like in human RPMI8226 cell extracts using Boc-LRR-AMC as substrate preincubated at 1 to 10 uM for 30 mins before substrate addition by fluorescence assay; type: cell-free; conditions: not given; method in brief: as §3

Row | SMILES | inhibition
44 | Cc1ccc(OS(=O)(=O)c2cccc(C(F)(F)F)c2)c(-c2cc(-c3ccccc3)n(CC(=O)N[C@@H]3CCNC3)n2)c1 | inactive

tested on: Liver; experiment: Metabolic stability in Balb/c mouse liver microsomes; type: ADME; conditions: not given
Method in brief: (§4)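 Compound at 1 µM was incubated with 0.5 mg/ml microsomal protein, either pooled Balb/c mouse or pooled human. The buffer was 100 mM Tris-HCl pH 7.4 with an NADPH-generating system (isocitrate, isocitrate dehydrogenase, MgCl2, NADP+). After 5 min preincubation at 37°C, reactions ran 0, 5, 10 or 20 min and were quenched with cold acetonitrile containing phenytoin internal standard. Parent remaining was measured by LC-MS/MS.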

Row | Stability | SMILES
45 | Stable | Cc1ccc(OS(=O)(=O)c2cccc(C(F)(F)F)c2)c(-c2cc(-c3ccccc3)n(CC(=O)N[C@@H]3CCNC3)n2)c1

tested on: Liver microsome; experiment: Metabolic stability in human liver microsomes; type: ADME; conditions: not given; method in brief: as §4

Row | Stability | SMILES
46 | Stable | Cc1ccc(OS(=O)(=O)c2cccc(C(F)(F)F)c2)c(-c2cc(-c3ccccc3)n(CC(=O)N[C@@H]3CCNC3)n2)c1

tested on: RPMI-8226; experiment: Reversible inhibition of 20S proteasome in human RPMI8226 cell extracts assessed as dissociation half life compound preincubated for 30 mins followed by 25-fold dilution by jump dilution assay; type: cell-based; conditions: not given
Method in brief: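 RPMI 8226 lysate (30 µg protein) was incubated with 10 µM compound for 30 min at room temperature in 20S assay buffer. Baseline Suc-LLVY-AMC hydrolysis was recorded in a cuvette, then the mixture was rapidly diluted 25-fold in assay buffer and recovery of activity was monitored.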

Row | SMILES | T1/2 [min]
47 | Cc1ccc(OS(=O)(=O)c2cccc(C(F)(F)F)c2)c(-c2cc(-c3ccccc3)n(CC(=O)N[C@@H]3CCNC3)n2)c1 | 3.2

tested on: RPMI8266; experiment: Cytotoxicity against human […] cells after 72 hrs; type: functional, cell-based; conditions: not given
Method in brief: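 Suspension RPMI 8226 cells were collected by centrifugation and plated at 10,000 cells/well in medium with 10% FBS. Compound was added 24 h later. Viability was read after 72 h by CellTiter Glo or CellTiter 96 Aqueous One.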

Row | SMILES | Activity
48 | Cc1ccc(OS(=O)(=O)c2cccc(C(F)(F)F)c2)c(-c2cc(-c3ccccc3)n(CC(=O)N[C@@H]3CCNC3)n2)c1 | Active

tested on: LNCaP; experiment: Cytotoxicity against human LNCAP cells after 72 hrs; type: functional, cell-based; conditions: not given; method in brief: as §1

Row | SMILES | Activity
49 | Cc1ccc(OS(=O)(=O)c2cccc(C(F)(F)F)c2)c(-c2cc(-c3ccccc3)n(CC(=O)N[C@@H]3CCNC3)n2)c1 | Active

tested on: LNCaP; experiment: Antitumor activity against human LNCAP cells xenografted in nude mouse assessed as tumor growth inhibition at 5 mg/kg, ip twice a week for 4 weeks; type: functional, organism-based; parameters: dose 5 mg/kg; conditions: not given
Method in brief: (§5)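 Male athymic BALB/c nude mice, six weeks old, implanted subcutaneously with LNCaP cells (2 x 10^6 cells/50 µL). At ~100 mm3 tumors, n=5/group received 5 mg/kg ip twice weekly for four weeks in 8% DMSO in HP-β-cyclodextrin and citrate. Tumor volume ((width)2 x length/2) and body weight were measured every 4 days. Tumors were excised and weighed at Day 30.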

Row | SMILES | TGI
50 | Cc1ccc(OS(=O)(=O)c2cccc(C(F)(F)F)c2)c(-c2cc(-c3ccccc3)n(CC(=O)N[C@@H]3CCNC3)n2)c1 | Active

tested on: Mus musculus; experiment: Toxicity in human LNCAP cells xenografted nude mouse assessed as body weight loss at 5 mg/kg, ip twice a week for 4 weeks; type: organism-based; parameters: dose 5 mg/kg, route intraperitoneal; conditions: in vivo, 672 h; method in brief: as §5

Row | SMILES | Activity
51 | CC(C)C[C@H](NC(=O)[C@H](CCc1ccccc1)NC(=O)CN1CCOCC1)C(=O)N[C@@H](Cc1ccccc1)C(=O)N[C@@H](CC(C)C)C(=O)[C@@]1(C)CO1 [CARFILZOMIB] | Toxic
52 | Cc1ccc(OS(=O)(=O)c2cccc(C(F)(F)F)c2)c(-c2cc(-c3ccccc3)n(CC(=O)N[C@@H]3CCNC3)n2)c1 | Non-toxic
